In ChEMBL document CHEMBL3228029, “Blood glucose lowering sulfonamides with asymmetric carbon atoms. 3. Related N-substituted carbamoylbenzoic acids” (J Med Chem, 1979):
Calls of active or inactive are those of the source. No cut-off for these calls is given here.

What was measured:
Rattus norvegicus [1] = experiment: Hypoglycemic activity in iv dosed rat measured after 1 hr by GOD-Perid method; type: functional
In short: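 Fed female rats received the compound iv as its Na salt in 0.9% saline at four doses. Blood was sampled 1 h post-injection and glucose measured enzymatically (GOD-Perid). Changes were expressed as percent of the control group, and linear dose-response curves were fitted. ED50 is the dose for 50% reduction of the mean control value, with 95% confidence limits.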

Rattus norvegicus [2] = experiment: Hypoglycemic activity in rat at 20 to 375 mg/kg, iv measured after 3 hrs by GOD-Perid method; type: functional, organism-based
In short: (§1)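 Female rats in the fed state were injected iv with the Na salt dissolved in 0.9% saline at four graded doses. Blood samples were taken at 1 and 3 h, and glucose was determined enzymatically by the GOD-Perid method. Effects were expressed relative to the control group (percent control value).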

Rattus norvegicus [3] = experiment: Hypoglycemic activity in rat at 0.0064 to 0.1 mg/kg, iv measured after 3 hrs by GOD-Perid method; type: functional, organism-based; in short: as §1
Rattus norvegicus [4] = experiment: Hypoglycemic activity in rat at 9.6 to 150 mg/kg, iv measured after 3 hrs by GOD-Perid method; type: functional, organism-based; in short: as §1
Rattus norvegicus [5] = experiment: Hypoglycemic activity in rat at 0.16 to 2.5 mg/kg, iv measured after 3 hrs by GOD-Perid method; type: functional, organism-based; in short: as §1
Rattus norvegicus [6] = experiment: Hypoglycemic activity in rat at 40 to 937.5 mg/kg, iv measured after 3 hrs by GOD-Perid method; type: functional, organism-based; in short: as §1
Rattus norvegicus [7] = experiment: Toxicity in rat assessed as suvival at 937.5 mg/kg, iv; type: organism-based; design: dose 937.5 mg/kg, route intravenous; details: in vivo
In short: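 Survival was recorded in fed female rats after iv injection of the Na salt in 0.9% saline as the top dose of a four-dose series. Blood glucose was sampled at 1 and 3 h.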

## COc1ccc(F)cc1[C@H](C)NC(=O)Cc1ccc(C(=O)O)cc1
Rattus norvegicus [1]
  ED50: 63.9 mg/kg
Rattus norvegicus [2]
  Activity: inactive

## COc1ccc(F)cc1[C@H](C)NC(=O)Cc1ccc(S(=O)(=O)Nc2ncc(CC(C)C)cn2)cc1 [GLIFLUMIDE]
Rattus norvegicus [1]
  ED50: 0.02 mg/kg
Rattus norvegicus [3]
  Activity: inactive

## COCCOc1cnc(NS(=O)(=O)c2ccccc2)nc1 [GLYMIDINE]
Rattus norvegicus [1]
  ED50: 69.7 mg/kg
Rattus norvegicus [4]
  Activity: inactive

## COc1ccc(F)cc1[C@@H](C)NC(=O)Cc1ccc(S(=O)(=O)Nc2ncc(CC(C)C)cn2)cc1
Rattus norvegicus [1]
  ED50: 0.81 mg/kg
Rattus norvegicus [5]
  Activity: inactive

## COc1ccc(F)cc1[C@@H](C)NC(=O)Cc1ccc(C(=O)O)cc1
Rattus norvegicus [1]
  ED50: 1180 mg/kg
Rattus norvegicus [6]
  Activity: inactive
Rattus norvegicus [7]
  Activity: Toxic
